Our source for the inhibition, IC50 and Ratio values is ChEMBL document CHEMBL1129571 (J Med Chem, 1996).

pIC50: −log10 of the molar value.

In general, inhibition refers to the drop in the measured response relative to a control, in per cent. Usually pIC50 stands for the IC50 on a negative log10 scale, so that one unit is a factor of ten. A high value points to a low IC50.

For assay [1], the target named is Aldo-keto reductase family 1 member B1 (Rattus norvegicus) (UniProt P07943). Description: In vitro inhibitory activity against partially purified rat lens Aldose reductase at a dose of 5e-7M. The method in brief:
(§1)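 Rat lens AR partially purified from male Wister rat lenses: homogenized in 10 mM phosphate pH 7.0 with 5 mM 2-mercaptoethanol and 1 mM EDTA, then 30–80% ammonium sulfate cut, dialyzed. NADPH decrease followed at 340 nm.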

Assay [2] addresses Aldo-keto reductase family 1 member B1 (Rattus norvegicus, UniProt P07943). Description: In vitro inhibitory activity against rat lens Aldose reductase. The procedure, abridged:
as §1

In assay [3] the target is Aldo-keto reductase family 1 member A1 (Rattus norvegicus, UniProt P51635). Description: In vitro inhibitory activity against rat kidney Aldehyde reductase.
Sequence of Aldo-keto reductase family 1 member A1 (P51635 whole entry, looked up): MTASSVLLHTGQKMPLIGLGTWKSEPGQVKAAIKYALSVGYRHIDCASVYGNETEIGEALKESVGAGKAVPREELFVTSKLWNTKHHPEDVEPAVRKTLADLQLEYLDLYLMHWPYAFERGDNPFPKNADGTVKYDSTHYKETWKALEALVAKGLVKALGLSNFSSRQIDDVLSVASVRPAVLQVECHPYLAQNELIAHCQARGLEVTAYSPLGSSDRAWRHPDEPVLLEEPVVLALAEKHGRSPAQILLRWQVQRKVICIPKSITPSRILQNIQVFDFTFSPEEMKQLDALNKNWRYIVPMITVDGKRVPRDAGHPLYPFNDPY
Assay [4] is described as follows: Ratio of AR IC50 and ALR IC50 of rat lens and kidney enzyme. It is filed as tissue-based. Particulars: Lens of camera-type eye.

For `O=C(O)CN1C(=O)C(=O)N(Cc2ccc([N+](=O)[O-])cc2)C1=O`, the inhibition in assay [1] worked out at 26%.
`O=C(O)CN1C(=O)C(=O)N(Cc2cccc(Cl)c2)C1=O` registered an inhibition in assay [1] of 31%.
Still for that read-out and setting: under `O=C(O)CN1C(=O)C(=O)N(Cc2ccccc2)C1=O` stands 17%; under `O=C(O)CN1C(=O)C(=O)N(Cc2ccccc2[N+](=O)[O-])C1=O`, 66%; under `Cc1ccccc1CN1C(=O)C(=O)N(CC(=O)O)C1=O`, 41%.
In assay [1], `O=C(O)CN1C(=O)C(=O)N(CCc2ccccc2)C1=O` gave an inhibition of 30%.
On the same count and under the same terms, then `O=C(O)CN1C(=O)C(=O)N(Cc2ccc(F)cc2)C1=O`, with 9%; and `COc1cccc(CN2C(=O)C(=O)N(CC(=O)O)C2=O)c1`, with 44%.
For the molecule `O=C(O)CN1C(=O)C(=O)N(Cc2ccc(Cl)c(Cl)c2)C1=O`, the pIC50 in assay [2] was 7.30; in assay [3], less than 4.00. In assay [1], this molecule gave an inhibition of 77%. In addition, the Ratio in assay [4] was greater than 2000.
In assay [1], `O=C(O)CN1C(=O)C(=O)N(Cc2ccccc2Cl)C1=O` gave an inhibition of 32%.
Regarding `O=C(O)CN1C(=O)C(=O)N(Cc2ccc(Cl)cc2Cl)C1=O`, the pIC50 in assay [2] was 7.00; in assay [3] it was 4.34. The same molecule returned an inhibition in assay [1] of 68%. The Ratio in assay [4] was 460.
In assay [1], `O=C(O)CN1C(=O)C(=O)N(Cc2ccc(Cl)cc2)C1=O` had an inhibition of 56%.
For the molecule `Cc1ccc(CCN2C(=O)C(=O)N(CC(=O)O)C2=O)cc1`, in assay [1], the inhibition came to 42%.
The same measure, in the same setting: under `O=C(O)CN1C(=O)C(=O)N(CCc2ccccc2Cl)C1=O` stands 37%.
Same read-out and setting: under `COc1ccc(CCN2C(=O)C(=O)N(CC(=O)O)C2=O)cc1OC` stands 42%; under `O=C(O)CN1C(=O)C(=O)N(CCc2ccc(Br)cc2)C1=O`, 47%.
On the same count and under the same terms, under `COc1ccccc1CN1C(=O)C(=O)N(CC(=O)O)C1=O` stands 16%; under `O=C(O)CN1C(=O)C(=O)N(CCCc2ccccc2)C1=O`, 16%; under `O=C(O)CN1C(=O)C(=O)N(Cc2ccc(Br)cc2)C1=O`, 65%.
Molecule `COc1ccc(CN2C(=O)C(=O)N(CC(=O)O)C2=O)cc1OC` had an inhibition in assay [1] of 29%.
Turning to `Cc1ccc(CN2C(=O)C(=O)N(CC(=O)O)C2=O)cc1`, the inhibition in assay [1] was 30%.
Consider `O=C(O)CN1C(=O)C(=O)N(CCc2ccc(Cl)c(Cl)c2)C1=O`, for which, in assay [1], the inhibition was found to be 57%.
As for `O=C(O)CN1C(=O)C(=O)N(CCc2cccc([N+](=O)[O-])c2)C1=O`, in assay [1], the inhibition turned out to be 36%.
In assay [1], `CCOC(=O)CN1C(=O)C(=O)N(Cc2cccc([N+](=O)[O-])c2)C1=O` registered an inhibition of 31%.
With `O=C(O)CN1C(=O)C(=O)N(CCCCc2ccccc2)C1=O`, in assay [1], the inhibition amounted to 25%.
Same read-out and setting: then `O=C(O)CN1C(=O)C(=O)N(Cc2cccc([N+](=O)[O-])c2)C1=O`, with 75%.
